Where two headings read alike, the source gives them in different places.
Columns and labels:
GPR41 = molecular target: T1, GPR41 (Homo sapiens, UniProt O14843); test: cAMP assay in GPR41-expressing HEK293 cells; type: cell-based
T1 sequence (O14843 1-346): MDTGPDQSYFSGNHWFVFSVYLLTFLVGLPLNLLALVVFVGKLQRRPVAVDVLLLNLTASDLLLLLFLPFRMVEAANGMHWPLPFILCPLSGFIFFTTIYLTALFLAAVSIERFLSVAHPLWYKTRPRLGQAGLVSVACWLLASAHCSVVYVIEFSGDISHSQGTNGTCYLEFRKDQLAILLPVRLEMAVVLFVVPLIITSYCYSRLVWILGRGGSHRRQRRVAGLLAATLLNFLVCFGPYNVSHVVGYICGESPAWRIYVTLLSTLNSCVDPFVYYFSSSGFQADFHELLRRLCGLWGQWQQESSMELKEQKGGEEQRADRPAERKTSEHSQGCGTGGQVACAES

human GPR43 [1] = molecular target: T2, human GPR43 (Homo sapiens, UniProt O15552); test: GloSensor cAMP assay in HEK293-hGPR43 cells; type: cell-based
T2 sequence (O15552 1-330): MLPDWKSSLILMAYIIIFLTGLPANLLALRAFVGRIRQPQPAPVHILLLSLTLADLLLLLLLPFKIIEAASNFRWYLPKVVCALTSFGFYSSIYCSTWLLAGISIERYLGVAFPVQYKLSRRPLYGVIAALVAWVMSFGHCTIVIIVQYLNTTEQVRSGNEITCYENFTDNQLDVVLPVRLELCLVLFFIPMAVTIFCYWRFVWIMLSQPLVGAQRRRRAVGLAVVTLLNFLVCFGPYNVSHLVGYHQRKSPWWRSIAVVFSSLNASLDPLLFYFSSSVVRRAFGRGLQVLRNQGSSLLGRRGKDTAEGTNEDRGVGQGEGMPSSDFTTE
Outline: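 pGloSensor-22F was transfected into cumate-inducible HEK293-hGPR43 cells, which were re-plated 24 h later for 16 h. Cells were equilibrated 2 h at 20°C in CO2-independent medium with 2% GloSensor cAMP reagent, then pre-read. Compound was added for 5 min, then 1 μM forskolin for 15 min, followed by a luminescence post-read. Signal is post/pre-read, normalised to 0.2% DMSO. Single-point acetate/propionate 10 mM, other agonists 10 μM. Triplicate.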

human GPR43 [2] = molecular target: T2, human GPR43; test: Ca2+ flux assay in HEK293-hGPR43 cells; type: cell-based
Outline: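 HEK293 cells with cumate-inducible human GPR43, kept in DMEM/10% FBS/GlutaMAX/Pen-Strep/2 μg/mL puromycin at 37°C, 5% CO2. Seeded overnight, then loaded 2 h with Calcium 6 dye plus 2.5 mM probenecid. Fluorescence read (ex 485/em 525 nm) every 2.1 s for 50 s. Cells serum-starved. Run in duplicate or triplicate; mean ± SEM.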

GPR43 and β-arrestin 2 = molecular target: T3, GPR43 and β-arrestin 2 (Homo sapiens, UniProt O15552); test: Nano-Glo live cell assay of interaction between GPR43 and β-arrestin 2; type: cell-based; conditions: for change of potency / slope in β-arrestin-2 NanoBiT assay on addition of acetate: co-treatment with fixed concentrations of acetate
T3 sequence (O15552 1-330): T2 sequence (O15552 1-330)

[3] = test system: NF-κB activity induced by TNF-α in GPR43-expressing cells; test: NF-κB luciferase reporter assay in HEK293-hGPR43 cells; type: cell-based, human
Outline: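 For the NF-κB reporter readout, HEK293-hGPR43 cells were transfected with an NF-κB-RE luciferase reporter (pGL4.32), incubated 24 h at 37°C, 5% CO2, and plated overnight. Compound pretreatment lasted 20 min, then 10 ng/mL human TNF-α was added for 6 h at 37°C. Luminescence was read 15 min after adding One-Glo reagent. Duplicate or triplicate.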

DSS-induced colitis = DSS-induced colitis mouse model; type: in vivo, mouse (female C57BL/6); conditions: 30 mg/kg p.o. daily, 2% DSS
Outline: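 Female C57BL/6 mice, 5 weeks old, SPF, acclimated 1 week, given 2% DSS (36–50 kDa) in drinking water ad libitum, renewed every 3 days. Compound 30 mg/kg p.o. daily. Scored daily: weight loss 0–4, stool 0–3, hemoccult bleeding 0–3. DAI is their sum. Day 8: colon length measured. PFA-fixed paraffin swiss-rolls stained for MPO by IHC (ABC, hematoxylin). n=5 control, 10 others.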

Solubility in DMSO = type: physicochemical; conditions: at a concentration of 20 mM
[4] = Homo sapiens, 6 h, read-out: EC50 NF-κB

## CC1=C(C(=O)Nc2cc(Cl)ccc2Cl)C(c2ccco2)C2=C(CCCC2=O)N1 (stereo not shown) [AR420626]
GPR41; 10 μM
  cAMP level in GPR41-expressing cells: exerted activity

## Cc1nc(N2C[C@@H](C)O[C@@H](C)C2)c2[nH]c(N)c(S(=O)(=O)c3ccccc3F)c2n1 [Compound 187, 4-[(2R,6S)-2,6-dimethylmorpholin-4-yl]-7-(2-fluorobenzenesulfonyl)-2-methyl-5H-pyrrolo[3,2-d]pyrimidin-6-amine]
Human GPR43 [1]
  EC50: 0.016 µM
Human GPR43 [1]; 10 μM
  cAMP level in GPR43-expressing cells: significantly suppressed
Human GPR43 [2]
  EC50: 0.019 µM
Human GPR43 [2]; HEK293-hGPR43
  potency and efficacy in the calcium assay: highest potency and efficacy
GPR43 and β-arrestin 2
  EC50: 0.018 µM
  agonist type in the β-arrestin assay (maximum efficacy vs acetate and PAAT): partial agonists
  change of potency / slope in β-arrestin-2 NanoBiT assay on addition of acetate: stiffer slopes
[3]; [4]
  EC50: 0.019 µM
GPR41; 10 μM
  cAMP level in GPR41-expressing cells: no effects
DSS-induced colitis; day 8
  level of myeloperoxidase (MPO) staining in colon: reduced
Solubility in DMSO
  solubility in dimethyl sulfoxide (DMSO): completely soluble

## Cc1nc(N2CCCC(C)C2)c2[nH]c(N)c(S(=O)(=O)c3ccccc3)c2n1 (stereo not shown) [Compound 110, 2-methyl-4-(3-methylpiperidin-1-yl)-7-(phenylsulfonyl)-5H-pyrrolo[3,2-d]pyrimidine-6-amine]
Human GPR43 [1]
  EC50: 18.7 µM
Human GPR43 [1]; 10 μM
  cAMP level in GPR43-expressing cells: significantly suppressed
Human GPR43 [1]; HEK293-hGPR43
  potency in the cAMP assay: micromolar potency
Human GPR43 [2]
  EC50: 2.41 µM
GPR43 and β-arrestin 2
  EC50: 1.61 µM
  agonist type in the β-arrestin assay (maximum efficacy vs acetate and PAAT): partial agonists
  change of potency / slope in β-arrestin-2 NanoBiT assay on addition of acetate: stiffer slopes
[3]; [4]
  EC50: 3.41 µM
[3]; Homo sapiens, read-out: EC50 NF-κB luciferase reporter
  EC50: 3.4 µM
GPR41; 10 μM
  cAMP level in GPR41-expressing cells: no effects
DSS-induced colitis; day 8
  colon length: significantly restored
  level of myeloperoxidase (MPO) staining in colon: reduced
DSS-induced colitis; vs vehicle-treated mice
  daily activity index (DAI): decrease
  stool consistency score: decrease
Solubility in DMSO
  solubility in dimethyl sulfoxide (DMSO): completely soluble

## CCC(=O)O [propionate, reference compound]
Human GPR43 [1]; 10 mM
  cAMP level in GPR43-expressing cells: decrease
GPR41; 10 mM
  cAMP level in GPR41-expressing cells: decrease

## CC(=O)[O-].[Na+] [Acetate, sodium acetate, reference compound]
Human GPR43 [1]; 10 mM
  cAMP level in GPR43-expressing cells: decrease
Human GPR43 [1]; read-out: EC50 cAMP, HEK293-hGPR43, forskolin 1 μM
  EC50: 301 µM
Human GPR43 [1]; read-out: EC50 in the cAMP assay, HEK293-hGPR43
  EC50: 300 µM
Human GPR43 [2]; read-out: EC50 Ca^2+, HEK293-hGPR43
  EC50: 57.7 µM
GPR43 and β-arrestin 2; read-out: EC50 β-Arrestin 2, GPR43-SmBit / LgBit-βarr2, 25 min
  EC50: 1440 µM
[3]; 10 ng/mL TNF-α
  efficacy of inhibition of NF-κB luciferase reporter activity: half the efficacy
[3]; read-out: EC50 NF-κB, 10 ng/mL TNF-α, 6 h
  EC50: 77.4 µM
GPR41; 10 mM
  cAMP level in GPR41-expressing cells: decrease

— article PMC8724840 (Biomolecules & Therapeutics, 2021)
